Results: ChEMBL document CHEMBL4190374, “Structure-Function Evaluation of Imidazopyridine Derivatives Selective for δ-Subunit-Containing γ-Aminobutyric Acid Type A (GABAA) Receptors” (J Med Chem, 2018)

What was measured:
[1] = biological target: Gamma-aminobutyric acid receptor subunit alpha-6/beta-3/delta (Rattus norvegicus, UniProt P18506+P30191+P63079); assay: Displacement of [3H]EBOB from rat GABA-A receptor alpha6beta3delta expressed in HEK293 cell membranes after 90 mins by liquid scintillation counting analysis
Procedure, shortened: (§1)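 Crude membranes from HEK 293 cells transiently Ca-phosphate-transfected with rat subunit cDNAs, harvested at 48 h. Membranes (150-200 µg protein) incubated with 3 nM [3H]EBOB in 50 mM Tris/citrate pH 7.3 plus 0.2 M NaCl. Compound up to 10 µM, final DMSO 0.1%, no GABA, 90 min at 21 °C. Bound radioligand collected by GF/C filtration and counted by scintillation.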

[2] = biological target: T1, Gamma-aminobutyric acid receptor subunit alpha-4/beta-3 (Rattus norvegicus) (UniProt P28471+P63079); assay: Displacement of [3H]EBOB from rat GABA-A receptor alpha4beta3 expressed in HEK293 cell membranes up to 10 uM after 90 mins by liquid scintillation counting analysis relative to control; procedure, shortened: as §1
[3] = biological target: T1, Gamma-aminobutyric acid receptor subunit alpha-4/beta-3 (Rattus norvegicus); assay: Agonist activity at rat […] GABA-A receptor alpha4beta3 expressed in HEK293 cells assessed as ratio of I0 to GABA Imax at 10 uM in absence of GABA by patch-clamp assay; assay type: cell-based
Procedure, shortened: (§2)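 Whole-cell patch clamp on single fluorescent HEK 293 cells 48 h after transient co-transfection with rat subunit cDNAs plus eGFP. Extracellular solution 135 mM NaCl, 5.3 mM KCl, 2 mM CaCl2, 2 mM MgSO4, 10 mM HEPES pH 7.4, perfused 3 mL/min. Compound at 10 µM without GABA. Current expressed relative to 1 mM GABA at the same receptor (I0/Imax GABA), mean ± S.D. of n experiments.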

[4] = biological target: Gamma-aminobutyric acid receptor subunit alpha-1/beta-3/gamma-2 (Rattus norvegicus) (UniProt P18508+P62813+P63079); assay: Agonist activity at rat […] GABA-A receptor alpha1beta3gamma2 expressed in HEK293 cells assessed as ratio of I0 to GABA Imax at 10 uM in absence of GABA by patch-clamp assay; assay type: cell-based; procedure, shortened: as §2
[5] = biological target: T1, Gamma-aminobutyric acid receptor subunit alpha-4/beta-3 (Rattus norvegicus); assay: Modulation of rat […] GABA-A receptor alpha4beta3 expressed in HEK293 cells up to 10 uM in presence of GABA by patch-clamp assay relative to control; assay type: cell-based
Procedure, shortened: (§3)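 Rat GABA-A subunits were transiently co-transfected with eGFP into HEK293 cells on coverslips. Fluorescent cells were recorded by whole-cell patch clamp 48 h later; bath pH 7.4, KCl/KOH pipette pH 7.2. Compound was applied at increasing concentrations up to 10 µM with the receptor-specific GABA EC20. Peak currents were fitted logistically for EC50, Hill and % modulation, as mean ± S.E.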

[6] = biological target: Gamma-aminobutyric acid receptor subunit alpha-4/beta-3/gamma-2 (Rattus norvegicus) (UniProt P18508+P28471+P63079); assay: Displacement of [3H]EBOB from rat GABA-A receptor alpha4beta3gamma2 expressed in HEK293 cell membranes up to 10 uM after 90 mins by liquid scintillation counting analysis relative to control; procedure, shortened: as §1
[7] = biological target: GABA A receptor alpha-6/beta-2/gamma-2 (Rattus norvegicus, UniProt P18508+P30191+P63138); assay: Displacement of [3H]EBOB from rat GABA-A receptor alpha6beta2gamma2 expressed in HEK293 cell membranes after 90 mins by liquid scintillation counting analysis; procedure, shortened: as §1
[8] = biological target: T2, Gamma-aminobutyric acid receptor subunit alpha-4/beta-3/delta (Rattus norvegicus) (UniProt P18506+P28471+P63079); assay: Modulation of rat […] GABA-A receptor alpha4beta3delta expressed in HEK293 cells up to 10 uM in presence of GABA by patch-clamp assay relative to control; assay type: cell-based; procedure, shortened: as §3
[9] = biological target: T2, Gamma-aminobutyric acid receptor subunit alpha-4/beta-3/delta (Rattus norvegicus); assay: Displacement of [3H]EBOB from rat GABA-A receptor alpha4beta3delta expressed in HEK293 cell membranes up to 10 uM after 90 mins by liquid scintillation counting analysis relative to control; procedure, shortened: as §1
[10] = species: Rattus norvegicus; assay: Selectivity ratio of IC50 for rat GABA-A receptor alpha4beta3 expressed in HEK293 cells to IC50 for rat GABA-A receptor alpha4beta3delta expressed in HEK293 cells; assay type: cell-based
[11] = biological target: T3, Gamma-aminobutyric acid receptor subunit alpha-6/beta-3 (Rattus norvegicus, UniProt P30191+P63079); assay: (§4) Displacement of [3H]EBOB from rat GABA-A receptor alpha6beta3 expressed in HEK293 cell membranes after 90 mins in presence of GABA by liquid scintillation counting analysis
[12] = biological target: T4, Gamma-aminobutyric acid receptor subunit alpha-6/beta-3 (Rattus norvegicus) (UniProt P30191+P63079); assay: as §4
[13] = biological target: T3, Gamma-aminobutyric acid receptor subunit alpha-6/beta-3; assay: Displacement of [3H]EBOB from rat GABA-A receptor alpha6beta3 expressed in HEK293 cell membranes after 90 mins by liquid scintillation counting analysis; procedure, shortened: as §1
[14] = biological target: Gamma-aminobutyric acid receptor subunit alpha-1/beta-3/delta (Rattus norvegicus) (UniProt P18506+P62813+P63079); assay: Agonist activity at rat […] GABA-A receptor alpha1beta3delta expressed in HEK293 cells assessed as ratio of I0 to GABA Imax at 10 uM in absence of GABA by patch-clamp assay; assay type: cell-based; procedure, shortened: as §2
[15] = biological target: Gamma-aminobutyric acid receptor subunit alpha-1/beta-3 (Rattus norvegicus) (UniProt P62813+P63079); assay: Agonist activity at rat […] GABA-A receptor alpha1beta3 expressed in HEK293 cells assessed as ratio of I0 to GABA Imax at 10 uM in absence of GABA by patch-clamp assay; assay type: cell-based; procedure, shortened: as §2
[16] = biological target: Gamma-aminobutyric acid receptor subunit alpha-1/beta-3/gamma-2 (Rattus norvegicus, UniProt P18508+P62813+P63079); assay: Modulation of rat […] GABA-A receptor alpha1beta3gamma2 expressed in HEK293 cells in presence of GABA by patch-clamp assay; assay type: cell-based; procedure, shortened: as §3
[17] = biological target: T4, Gamma-aminobutyric acid receptor subunit alpha-6/beta-3 (Rattus norvegicus); assay: Displacement of [3H]EBOB from rat GABA-A receptor alpha6beta3 expressed in HEK293 cell membranes up to 10 uM after 90 mins by liquid scintillation counting analysis relative to control; procedure, shortened: as §1
[18] = species: Rattus norvegicus; assay: Selectivity ratio of IC50 for rat GABA-A receptor alpha6beta2gamma2 expressed in HEK293 cells to IC50 for rat GABA-A receptor alpha6beta2delta expressed in HEK293 cells; assay type: cell-based
[19] = species: Rattus norvegicus; assay: Selectivity ratio of IC50 for rat GABA-A receptor alpha6beta2 expressed in HEK293 cells to IC50 for rat GABA-A receptor alpha6beta2delta expressed in HEK293 cells; assay type: cell-based
[20] = biological target: T4, Gamma-aminobutyric acid receptor subunit alpha-6/beta-3 (Rattus norvegicus); assay: Agonist activity at rat […] GABA-A receptor alpha6beta3 expressed in HEK293 cells assessed as ratio of I0 to GABA Imax at 10 uM in absence of GABA by patch-clamp assay; assay type: cell-based; procedure, shortened: as §2
[21] = biological target: Gamma-aminobutyric acid receptor subunit alpha-6/beta-3/delta (Rattus norvegicus) (UniProt P18506+P30191+P63079); assay: Agonist activity at rat […] GABA-A receptor alpha6beta3delta expressed in HEK293 cells assessed as ratio of I0 to GABA Imax at 10 uM in absence of GABA by patch-clamp assay; assay type: cell-based; procedure, shortened: as §2

T3 sequence (P30191 whole entry): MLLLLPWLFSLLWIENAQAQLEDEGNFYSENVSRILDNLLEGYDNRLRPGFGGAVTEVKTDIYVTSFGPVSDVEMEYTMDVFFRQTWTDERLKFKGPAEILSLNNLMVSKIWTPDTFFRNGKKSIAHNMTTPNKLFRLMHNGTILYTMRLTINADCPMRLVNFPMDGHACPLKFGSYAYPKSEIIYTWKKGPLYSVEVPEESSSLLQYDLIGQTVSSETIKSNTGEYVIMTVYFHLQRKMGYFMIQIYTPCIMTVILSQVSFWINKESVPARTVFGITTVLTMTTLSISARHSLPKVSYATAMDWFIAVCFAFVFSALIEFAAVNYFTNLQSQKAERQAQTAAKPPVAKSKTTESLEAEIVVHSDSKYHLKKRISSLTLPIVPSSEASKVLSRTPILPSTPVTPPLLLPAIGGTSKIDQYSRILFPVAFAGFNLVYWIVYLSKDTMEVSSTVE
T3 sequence (P63079 whole entry): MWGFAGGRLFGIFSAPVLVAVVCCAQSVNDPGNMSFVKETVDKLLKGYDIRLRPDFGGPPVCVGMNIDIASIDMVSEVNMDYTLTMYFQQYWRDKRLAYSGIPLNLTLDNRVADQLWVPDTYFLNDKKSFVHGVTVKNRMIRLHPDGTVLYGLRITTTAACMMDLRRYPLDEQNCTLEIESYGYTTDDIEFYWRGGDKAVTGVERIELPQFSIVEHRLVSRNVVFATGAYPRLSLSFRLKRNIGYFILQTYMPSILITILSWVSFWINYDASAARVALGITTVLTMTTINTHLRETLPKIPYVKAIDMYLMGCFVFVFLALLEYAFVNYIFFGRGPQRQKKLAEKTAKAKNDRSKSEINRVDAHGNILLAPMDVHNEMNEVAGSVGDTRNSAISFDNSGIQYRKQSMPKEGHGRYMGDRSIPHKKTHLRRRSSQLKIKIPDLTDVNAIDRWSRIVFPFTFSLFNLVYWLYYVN
Chain of Gamma-aminobutyric acid receptor subunit alpha-6/beta-3/delta (P18506 whole entry): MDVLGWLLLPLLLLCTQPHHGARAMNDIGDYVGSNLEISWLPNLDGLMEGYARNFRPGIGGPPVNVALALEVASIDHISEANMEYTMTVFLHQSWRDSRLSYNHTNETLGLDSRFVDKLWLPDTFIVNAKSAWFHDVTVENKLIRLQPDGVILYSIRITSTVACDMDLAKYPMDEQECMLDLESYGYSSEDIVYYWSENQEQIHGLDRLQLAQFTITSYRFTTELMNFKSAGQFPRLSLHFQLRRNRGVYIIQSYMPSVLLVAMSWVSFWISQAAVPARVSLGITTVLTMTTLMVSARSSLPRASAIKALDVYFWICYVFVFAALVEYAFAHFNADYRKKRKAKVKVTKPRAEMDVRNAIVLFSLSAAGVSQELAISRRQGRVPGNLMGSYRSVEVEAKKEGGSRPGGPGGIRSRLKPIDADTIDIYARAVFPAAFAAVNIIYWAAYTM
Chain of Gamma-aminobutyric acid receptor subunit alpha-6/beta-3/delta (P30191 whole entry): as the sequence (P30191 whole entry) above
Chain of Gamma-aminobutyric acid receptor subunit alpha-6/beta-3/delta (P63079 whole entry): as the sequence (P63079 whole entry) above
Chain of Gamma-aminobutyric acid receptor subunit alpha-1/beta-3/gamma-2 (P18508 whole entry): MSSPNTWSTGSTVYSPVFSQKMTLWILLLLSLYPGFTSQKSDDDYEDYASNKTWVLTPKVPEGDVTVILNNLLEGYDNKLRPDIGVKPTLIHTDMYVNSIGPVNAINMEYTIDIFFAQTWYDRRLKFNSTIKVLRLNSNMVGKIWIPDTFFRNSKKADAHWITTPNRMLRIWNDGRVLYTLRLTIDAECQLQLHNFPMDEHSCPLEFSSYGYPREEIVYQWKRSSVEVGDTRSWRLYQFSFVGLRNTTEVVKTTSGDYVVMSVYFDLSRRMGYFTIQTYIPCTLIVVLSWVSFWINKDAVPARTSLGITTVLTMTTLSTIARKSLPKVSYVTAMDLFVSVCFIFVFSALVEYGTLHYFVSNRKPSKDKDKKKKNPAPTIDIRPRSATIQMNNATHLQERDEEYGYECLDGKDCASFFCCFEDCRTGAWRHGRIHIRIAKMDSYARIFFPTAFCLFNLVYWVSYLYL
Chain of Gamma-aminobutyric acid receptor subunit alpha-1/beta-3/gamma-2 (P62813 whole entry): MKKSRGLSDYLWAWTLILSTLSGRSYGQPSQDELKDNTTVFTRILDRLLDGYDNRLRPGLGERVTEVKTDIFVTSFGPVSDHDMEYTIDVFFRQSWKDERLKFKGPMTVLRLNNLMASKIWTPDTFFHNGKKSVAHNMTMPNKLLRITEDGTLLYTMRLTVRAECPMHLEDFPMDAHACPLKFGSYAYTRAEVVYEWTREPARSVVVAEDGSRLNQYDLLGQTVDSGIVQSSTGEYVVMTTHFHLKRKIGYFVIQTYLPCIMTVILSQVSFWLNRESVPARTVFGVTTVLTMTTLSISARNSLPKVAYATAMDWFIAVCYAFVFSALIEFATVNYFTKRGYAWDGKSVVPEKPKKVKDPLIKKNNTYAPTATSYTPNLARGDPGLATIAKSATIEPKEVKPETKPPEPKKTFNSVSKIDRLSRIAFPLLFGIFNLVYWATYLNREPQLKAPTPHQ
Chain of Gamma-aminobutyric acid receptor subunit alpha-1/beta-3/gamma-2 (P63079 whole entry): as the sequence (P63079 whole entry) above
Chain of GABA A receptor alpha-6/beta-2/gamma-2 (P18508 whole entry): as the sequence (P18508 whole entry) above
Chain of GABA A receptor alpha-6/beta-2/gamma-2 (P30191 whole entry): as the sequence (P30191 whole entry) above
Chain of GABA A receptor alpha-6/beta-2/gamma-2 (P63138 whole entry): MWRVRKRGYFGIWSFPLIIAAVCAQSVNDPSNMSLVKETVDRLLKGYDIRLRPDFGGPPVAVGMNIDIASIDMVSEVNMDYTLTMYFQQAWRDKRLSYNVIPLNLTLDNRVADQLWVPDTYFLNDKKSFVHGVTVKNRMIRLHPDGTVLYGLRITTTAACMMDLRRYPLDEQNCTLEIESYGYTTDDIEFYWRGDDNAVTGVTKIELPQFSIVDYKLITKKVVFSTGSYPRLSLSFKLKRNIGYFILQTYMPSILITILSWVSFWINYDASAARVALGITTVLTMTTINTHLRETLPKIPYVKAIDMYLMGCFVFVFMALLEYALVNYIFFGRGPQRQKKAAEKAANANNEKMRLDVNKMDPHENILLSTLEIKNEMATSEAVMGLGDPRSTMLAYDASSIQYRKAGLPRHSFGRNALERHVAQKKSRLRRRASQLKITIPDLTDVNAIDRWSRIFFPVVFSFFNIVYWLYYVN

IC50 [1]: 310 nM
Imax [2]: 80%
Ratio [3]: 0.124
Ratio [4]: 0.058
Activity [5]: 168%
Imax [6]: 67%
IC50 [7]: 1130 nM
Activity [8]: 297%
Imax [9]: 61%
IC50 [11]: 960 nM
Imax [12]: 96%
IC50 [13]: 790 nM
Ratio [14]: 0.323
Ratio [15]: 0.074
EC50 [16]: 2010 nM
Imax [17]: 90%
Ratio [20]: 1.48
Ratio [21]: 1.04
SMILES: O=C(Nc1c(-c2cccs2)nc2c(Br)cc(Br)cn12)c1ccc(Cl)cc1
Ratio IC50 [10]: 4
Ratio IC50 [18]: 7
Ratio IC50 [19]: 4
